Compounds with a hit are over-represented: about 1% of the library has one in this group of screens.
proCasp3 act: activators of human procaspase-3; P42574; recombinant procaspase-3 D3A, Ac-DEVD-pNA absorbance 405 nm; activation, % at 8.5 µM; 330,000 tested, 0.11% active;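 active = activation above the mean of all tested compounds plus 3 SD, cut at about 21% in these data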;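 also: 0% = DMSO alone and 100% = DMSO wells spiked with extra 5 µM PC-3 D3A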
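Assay system: Autoprocessing-dead procaspase-3 D3A mutant enzyme; also added: Ac-DEVD-pNA; doses: one concentration, 8.5 µM nominal, 0.8% DMSO; times: 1 h compound preincubation, 2 h substrate hydrolysis at 25 °C; technique: 405 nm absorbance of p-nitroaniline, reads at 0 and 120 min; measure: % activation between DMSO and enzyme-spiked controls; repeats: single replicate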
LYPLA1 inh: blocks human lysophospholipase 1, a PME1 counter-screen; O75608; recombinant LYPLA1, FP-Rh probe fluorescence polarization; inhibition, % at 5.9 µM; 320,000 tested, 0.16% active; AID 2174;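 active = inhibition above the mean of all tested compounds plus 3 SD, set per campaign, cut at about 14% in these data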;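 also: inhibitors block serine hydrolase probe labeling of LYPLA1 so polarization falls; 0% = enzyme with DMSO and 100% = wells lacking LYPLA1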
procasp7 counter: activates human procaspase-7, counter-screen for procaspase-3 activators; 330,000 tested, 0.093% active; activation, % at 8.5 µM; AID 463210; recombinant procaspase-7, Ac-DEVD-pNA absorbance 405 nm; D23A/D198A/D206A triple mutant, cannot self-cleave; scale: DMSO 0, 5 µM enzyme 100; P55210;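 active = percent activation above the screen-wide mean plus 3 SD, cut at about 25% in these data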
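Assay system – Uncleavable procaspase-7 mutant enzyme · Quantity – 2 µM procaspase-7 mutant as dispensed · Times – 1 h preincubation, 2 h reaction · Dosing – single nominal 8.5 µM compound dose, 0.8% DMSO final · Buffer or medium – Zinc-free 50 mM HEPES buffer, pH 7.4, with NaCl and Triton X-100 · Detection – Epi-absorbance of released pNA at 405 nm, two timepoints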
PREPL inhibitor: inhibitors of human prolyl oligopeptidase-like enzyme PREPL | AID 2751 | recombinant PREPL, fluorescence polarization activity-based probe | inhibition, % at 5.96 µM | 320,000 tested, 0.68% active; in the data active = inhibition above about 43%;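 also: 0% = enzyme with DMSO and 100% = wells lacking enzyme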
Target sequence (Q4J6C6 whole entry, looked up): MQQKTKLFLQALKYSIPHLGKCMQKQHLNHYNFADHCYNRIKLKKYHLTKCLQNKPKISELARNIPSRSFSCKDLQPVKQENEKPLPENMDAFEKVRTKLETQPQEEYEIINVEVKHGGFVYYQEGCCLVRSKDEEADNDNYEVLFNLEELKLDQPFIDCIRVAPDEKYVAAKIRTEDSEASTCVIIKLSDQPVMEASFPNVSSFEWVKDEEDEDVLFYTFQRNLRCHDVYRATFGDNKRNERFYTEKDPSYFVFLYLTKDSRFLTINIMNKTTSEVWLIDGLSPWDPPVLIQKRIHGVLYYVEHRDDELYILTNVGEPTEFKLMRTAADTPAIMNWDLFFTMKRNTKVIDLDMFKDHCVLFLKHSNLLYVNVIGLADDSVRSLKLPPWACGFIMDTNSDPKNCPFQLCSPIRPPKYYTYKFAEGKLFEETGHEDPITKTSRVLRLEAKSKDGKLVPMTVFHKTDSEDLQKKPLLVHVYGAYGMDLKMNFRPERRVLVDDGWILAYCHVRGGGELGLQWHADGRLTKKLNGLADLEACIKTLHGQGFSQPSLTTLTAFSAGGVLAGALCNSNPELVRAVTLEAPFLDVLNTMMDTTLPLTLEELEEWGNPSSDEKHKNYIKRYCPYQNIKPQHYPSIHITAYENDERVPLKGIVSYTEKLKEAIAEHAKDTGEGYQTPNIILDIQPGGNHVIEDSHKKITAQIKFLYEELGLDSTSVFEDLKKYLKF
LYPLA2 inh: LYPLA2 (human) inhibition in PME1 counter-screen | O95372 | recombinant LYPLA2, FP-Rh probe fluorescence polarization | inhibition, % at 5.9 µM | 320,000 tested, 0.38% active;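 active = inhibition above the screen-wide mean plus 3 SD, limit set per campaign, cut at about 26% in these data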;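 also: 0% = LYPLA2 with DMSO and 100% = wells lacking LYPLA2 enzyme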
LYPLA2 conf: LYPLA2 (human) inhibition, confirmation counter-screen; recombinant LYPLA2, FP-Rh probe fluorescence polarization; AID 2232; 1,100 tested, 72% active; inhibition, % at 5.9 µM; shares compounds with LYPLA2 inh;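 active = mean inhibition across replicates above the hit cutoff set in the primary screen, cut at about 26% in these data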;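 also: blocked labeling of the enzyme by serine hydrolase FP-Rh probe lowers polarization; 0% = enzyme with DMSO and 100% = wells lacking LYPLA2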
LYPLA2 gel ABPP: inhibitors of human LYPLA2; shares compounds with LYPLA2 inh; rhLYPLA2 in mouse brain proteome, gel ABPP FP-Rh; inhibition, % at 20 µM; 150 tested, 30% active; AID 652029;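 active = inhibition of LYPLA2 enzyme probe labeling above about 50%, limit read from the data; inactive = inhibition below that limit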;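 also: loss of FP-Rh probe labeling of the LYPLA2 gel band measured as band density; 0% = DMSO only control band and 100% = blank gel background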
Starred values were filed as active, the others as inactive; . = no result given.

SMILES | proCasp3 act | LYPLA1 inh | procasp7 counter | PREPL inhibitor | LYPLA2 inh | LYPLA2 conf | others
O=C(C1CCN(c2nnc(-n3cccc3)s2)CC1)N1CCN(Cc2ccc3c(c2)OCO3)CC1 | 5 | 4 | 10 | 24 | 34* | 46*
Cc1cc(=O)n2[nH]c(C(=O)O)nc2n1 | 0 | -2 | 7 | -1 | 6 | .
CCOc1cccc(/C=N/NC(=S)Nc2cc(S(=O)(=O)N3CCOCC3)ccc2N2CCOCC2)c1O | -2 | 2 | 7 | 22 | 34* | 43*
COC(=O)c1cc(S(=O)(=O)N2CCCC2)c(Cl)cc1Cl | 8 | 1 | 2 | -1 | 10 | .
CC(OC(=O)c1cc[n+]([O-])cc1)C(=O)NCc1ccccc1 (stereo not given) | 2 | 1 | 9 | 0 | 3 | .
CCCCCCC1CCC(C(=O)Nn2c(C)nc3ccccc3c2=O)CC1 (stereo not given) | 9 | 1 | 5 | 4 | 46* | 37*
COc1ccc(-c2noc3c2-c2nc(-c4ccc(C)cc4)sc2CC3)cc1 | -5 | 0 | -12 | -1 | 40* | -8
Cc1cccc(Oc2cc(NC(=O)Cn3cnc([N+](=O)[O-])n3)cc([N+](=O)[O-])c2)c1 | -2 | -14 | 9 | 21 | 42* | 24
O=C(Nc1ccc(N2CCOCC2)c2nonc12)C1CCCC1 | -10 | 0 | -1 | 2 | 1 | .
COc1cccc(CN(C)C(=O)c2ccc(Oc3ccccc3)cc2)c1OC | -2 | 4 | 14 | 12 | 30* | 7
CCOC(=O)c1sc(/N=C/N(C)C)nc1C | 4 | 4 | 9 | -2 | 32* | 2
O=C1CCC/C(=N/NC(=O)c2ccc(CN3c4cccc5cccc(c45)S3(=O)=O)cc2)C1 | -8 | -4 | 0 | -4 | 57* | 67*
COC(=O)c1ccc(-n2nc(C(F)(F)F)c3c2-c2ccoc2CC3)cc1 | -8 | -3 | -10 | 3 | -7 | .
Cc1cc(Br)c(NC(=O)Cn2c([N+](=O)[O-])cnc2C)cc1C | -11 | -3 | 2 | 8 | 3 | .
NCc1cccc(CNc2ccc([N+](=O)[O-])cc2C(N)=O)c1 | -16 | 2 | 10 | 7 | 4 | .
Cc1ccc(-c2cc3nc(-c4ccccc4)cc(N4CCC5(CC4)OCCO5)n3n2)cc1 | -25 | -4 | -25 | 6 | -6 | .
Nc1nnc(SCC(=O)c2ccc([N+](=O)[O-])cc2)s1 | -7 | -2 | -18 | 13 | 29* | 14
CC(CCC(C)C)=NNC(=S)Nc1cc(S(=O)(=O)N2CCOCC2)ccc1N1CCOCC1 | . | . | . | . | . | . | LYPLA2 gel ABPP=60*
COCCNC(=S)N1CCN(C(=O)C(=O)Nc2ccc(C(=O)OC)cc2)CC1 | 13 | -3 | 5 | 3 | -4 | .
Cc1nc(C(=O)NC2CCOCC2)sc1C1(C)CC(c2ccccc2)=NO1 (stereo not given) | 3 | 3 | 2 | -2 | 8 | .
Cc1ccc(C(C)NC(=O)Cc2cccs2)c(C)c1 (stereo not given) | 6 | 1 | 0 | -11 | 4 | .
O=C(Cn1c(NCCO)nc2ccccc21)c1ccc(F)cc1 | 7 | 5 | -2 | 4 | 6 | .
COc1ccc(N/C=C(\C#N)c2ccc(OCCCF)cc2)cc1 | 3 | 6 | 0 | 9 | 73* | 61* | LYPLA2 gel ABPP=37
COc1ccc(CCn2c(C)cc(C(=O)COC(=O)c3cnccn3)c2C)cc1 | -7 | 2 | 5 | -11 | 43* | 41*
Cc1cc(C(=O)COc2cccnc2[N+](=O)[O-])c(C)n1-c1ccccc1F | -15 | 2 | -48 | -5 | 28* | 25
SMILES | proCasp3 act | LYPLA1 inh | procasp7 counter | PREPL inhibitor | LYPLA2 inh | LYPLA2 conf | others
Cc1nn(CC(=O)N2CCN(Cc3ccccc3)CC2)c(=O)c2ccccc12 | 11 | -5 | -3 | -3 | 5 | .
CN1CC(=O)N2Cc3[nH]c4ccccc4c3C[C@H]2C1=O | 4 | 3 | 5 | 3 | 4 | .
Cc1ccc(C(=O)COC(=O)c2ccc3c(c2)C(=O)N(c2cccc4ncccc24)C3=O)cc1C | -2 | -3 | -9 | 12 | 30* | 36*
COc1ccc(NC(=O)c2nc[nH]c2C(=O)N[C@@H](CC(C)C)C(=O)OC(C)(C)C)cc1 | -15 | -5 | -3 | 15 | -13 | .
Cc1ccc(/C=C/C(=O)N2CCN(c3cccc(C(F)(F)F)c3)CC2)cc1 | 5 | 13 | 10 | -1 | 47* | 35*
O=C(Nc1ccc(N2CCN(C(=O)c3cccs3)CC2)cc1)c1ccccc1Cl | -2 | 2 | -2 | 7 | 41* | 41*
O=C(CCNS(=O)(=O)c1cccc2nonc12)NC1CCCCC1 | 1 | 0 | -6 | 6 | -4 | .
COc1cc(C(=O)NC(=S)Nc2ccc(Cc3ccncc3)cc2)cc(OC)c1OC | -9 | 0 | -18 | -18 | 26* | 17
Cc1nnsc1-c1nnc(SCC(=O)c2ccc(F)cc2)n1C1CC1 | 1 | 3 | -2 | 4 | -1 | .
CC(=O)Nc1cc2c(ccc3ccccc32)oc1=O | -3 | -4 | 12 | -6 | 1 | .
CN(C(=O)c1ccc(NC(=O)Cc2ccc(NC(=O)C3CCCN(C(=O)c4ccccc4)C3)cc2)cc1)C1CC1 (stereo not given) | 6 | 3 | 12 | -7 | 63* | 60* | LYPLA2 gel ABPP=34
O=C(CN1C(=O)COc2ccc(S(=O)(=O)N3CCOCC3)cc21)Nc1cccc(Cl)c1 | -7 | -7 | -4 | -1 | 33* | 46*
CCCOc1ccc(C(=O)NNC(=S)NC(=O)c2ccccc2[N+](=O)[O-])cc1 | -2 | -1 | 7 | 13 | 27* | 29*
CC(=O)c1ccc(N2CCN(C(=O)CCCn3c(=O)[nH]c4ccsc4c3=O)CC2)cc1 | 4 | 8 | -7 | -18 | 51* | 56* | LYPLA2 gel ABPP=16
COc1cccc(-c2cc(C(=O)Nc3c(C)nn(Cc4ccccc4C)c3C)no2)c1 | -8 | 6 | -1 | 1 | 45* | 48*
CC(=O)c1ccc(N2CCN(C(=O)C3CCN(S(=O)(=O)Cc4ccccc4)CC3)CC2)cc1 | 5 | -1 | 8 | 5 | 36* | 33*
Cc1cc(OCc2cc(C(=O)N3CCN(CC4CC4)CC3)no2)cc(C)c1Cl | 8 | 0 | -5 | -8 | 4 | .
COc1ccccc1NC(=O)Cn1cnc2sc(C(=O)NCc3ccco3)c(C)c2c1=O | -4 | 0 | -8 | -1 | 64* | 57* | LYPLA2 gel ABPP=49
Cc1ccc(-n2nnnc2CN2CCCCC2)cc1 | -6 | 4 | 1 | -1 | 33* | 1
